The term IC50 denotes the concentration that gives 50% inhibition.

Molecules are shown by their SMILES.

Biological target in one test: not listed separately
Description: Inhibition of N8-acetylspermidine deacetylase in rat liver subcellular extract. The note with it: read-out: Ki(app).
Take `NCCCNCCCCCC(=O)NO`: the Ki was determined as 0.001 µM.

A further test concerns the target T1, Acetylpolyamine amidohydrolase (Mycoplana ramosa, UniProt Q48935).
T1 sequence (Q48935 whole entry): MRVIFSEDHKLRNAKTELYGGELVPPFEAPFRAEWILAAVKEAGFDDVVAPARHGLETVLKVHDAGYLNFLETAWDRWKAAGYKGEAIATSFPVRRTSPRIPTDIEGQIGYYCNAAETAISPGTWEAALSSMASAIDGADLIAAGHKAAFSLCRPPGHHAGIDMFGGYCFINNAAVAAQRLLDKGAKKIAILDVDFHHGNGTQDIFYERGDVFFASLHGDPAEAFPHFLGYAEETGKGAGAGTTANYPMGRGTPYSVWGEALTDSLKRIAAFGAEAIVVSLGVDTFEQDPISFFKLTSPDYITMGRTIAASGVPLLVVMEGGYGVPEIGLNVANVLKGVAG
Description: Inhibition of Mycoplana ramosa APAH expressed in Escherichia coli BL21 (DE3) using BML-KI104 as substrate after 30 mins by fluorimetric assay.
Details: not given
The essentials:
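Recombinant enzyme purified from E. coli, 250 nM, at 25 °C with 150 μM Fluor-de-Lys acetyl substrate and 0–100 mM inhibitor. Buffer was 25 mM Tris pH 8.2, 137 mM NaCl, 2.7 mM KCl, 1 mM MgCl2, with 100 μM TCEP only for the thiol compound. Stopped at 30 min with 100 μM M344 plus developer. Fluorescence (ex 355/em 460 nm) was read after 45 min. Each concentration was run in triplicate in separate experiments.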
`CC(=O)CCCCCNCCCN` gave an IC50 of 160 µM.
`NCCCNCCCCCC(=O)NO` showed an IC50 of 0.39 µM.
In the case of `NCCCNCCCCCS`, the IC50 is 26 µM.
Same read-out and setting: the figure for `CS(=O)(=O)CCCCCNCCCN` is 10000 µM.
Still for that read-out and setting: the figure for `NCCCNCCCCCC(=O)O` is 1800 µM.
Same read-out and setting: the figure for `NCCCNCCCCCC(=O)C(F)(F)F` is 0.27 µM; for `CC(=O)SCCCCCNCCCN` it is 1900 µM; for `NCCCNCCCCCB(O)O` it is 230 µM.
Molecule `COCC(=O)CCCCCNCCCN` displayed an IC50 of 380 µM.
The same measure, in the same setting: then `CC(=O)SCC(=O)CCCCCNCCCN`, with 39 µM.
